Data set [1] deals with Mus musculus. As to the kind of experiment: Toxicity in Crl:NMRI mouse at 20 mg/kg, po. Type of data set: organism-based. On the set-up: dose 20 mg/kg, route oral. Particulars: in vivo. The procedure, abridged: (§1)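 Single oral doses of lactate salts (5, 10 and/or 20 mg/kg bodyweight) were given to 4-week-old female Crl:NMRI mice, n = 3 per group. Moribund mice were euthanized.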

In data set [2] the test system is Cryptosporidium parvum. As to the kind of experiment: Antiprotozoal activity against Cryptosporidium parvum at 0.8 nM. The data set is classed as functional, organism-based. The procedure, abridged: (§2)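 C. parvum development measured in host-cell culture across three independent compound dilution series, with monensin as positive control. The read-out was parasite foci area, with control and test cultures normalized to 100,000 µm² of foci area.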

For data set [3], the system named is Mus musculus. As to the kind of experiment: Toxicity in Crl:NMRI mouse at 10 mg/kg, po. The data set is classed as organism-based. Further details: dose 10 mg/kg, route oral. The conditions noted are these: in vivo. The method, boiled down:
as §1

Data set [4] has as its system Cryptosporidium parvum. As to the kind of experiment: Antiprotozoal activity against Cryptosporidium parvum. Type of data set: functional, organism-based. The procedure, abridged:
as §2

Data set [5] relates to Mus musculus. As to the kind of experiment: Toxicity in Crl:NMRI mouse at 5 mg/kg, po. The data set is classed as organism-based. Further details: dose 5 mg/kg, route oral. The conditions noted are these: in vivo. The method, boiled down:
as §1

The subject of data set [6] is Cryptosporidium parvum. As to the kind of experiment: Antiprotozoal activity against Cryptosporidium parvum up to 6 nM. Type of data set: functional. The procedure, abridged:
as §2

The source made the active and inactive calls. The calls are words filed in the database; no cut-off is given here.

On to `CC(O)C(=O)O.O=C(C[C@@H]1NCCC[C@H]1O)Cn1cnc2cc(Br)c(Cl)cc2c1=O`, for which the Activity result with Mus musculus [1] is recorded as “Not Active”.

Turning to `CC(O)C(=O)O.O=C(C[C@H]1NCCC[C@@H]1O)Cn1cnc2cc(Br)c(Cl)cc2c1=O`, the outcome in the data set with Cryptosporidium parvum [2] was inactive. In addition, the Activity entry in the data set with Mus musculus [3] and with Mus musculus [5] was “Toxic” in each case. In addition, the result with Cryptosporidium parvum [4] was Active. As for `O=C(CC1NCCCC1O)Cn1cnc2cc(Br)c(Cl)cc2c1=O` (racemic; form 1), in the data set with Cryptosporidium parvum [2], the result was inactive. The outcome with Cryptosporidium parvum [4] was Active. `CC(O)C(=O)O.O=C(CC1NCCCC1O)Cn1cnc2cc(Br)c(Cl)cc2c1=O` (racemic; form 1) [HALOFUGINONE LACTATE]: in the data set on Cryptosporidium parvum [6], the Activity is recorded as 80%.

On to `O=C(CC1NCCCC1O)Cn1cnc2cc(Br)c(Cl)cc2c1=O` (racemic; form 2), for which the outcome in the data set on Cryptosporidium parvum [2] was inactive. Also, in the data set on Cryptosporidium parvum [4], the outcome was Active. `Br.O=C(CC1NCCCC1O)Cn1cnc2cc(Br)c(Cl)cc2c1=O` (racemic; form 2) [HALOFUGINONE HYDROBROMIDE] had an Activity with Cryptosporidium parvum [6] of 80%.
